# Results reported in ChEMBL document CHEMBL2177067 (J Med Chem, 2012).
# Experiments:
# [1] = Selectivity index, ratio of CC50 for human HeLa cells to MIC for Staphylococcus aureus ATCC 25923; format: functional
# Method in brief: (§1)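 Selectivity index is HeLa CC50 (MTS assay) divided by the bacterial MIC.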
# [2] = Selectivity index, ratio of CC50 for human HeLa cells to MIC for Bacillus anthracis; format: functional; method in brief: as §1
# Staphylococcus aureus [3] = assay: Antibacterial activity against Staphylococcus aureus ATCC 25923 by broth microdilution method; format: functional
# Bacillus anthracis = assay: Antibacterial activity against Bacillus anthracis by broth microdilution method; format: functional
# HeLa = assay: Cytotoxicity against human HeLa cells by MTS assay; format: cell-based
# Replicative DNA helicase = biological target: T1, Replicative DNA helicase (Bacillus anthracis, UniProt A0A6L8Q2B7); assay: Inhibition of Bacillus anthracis Sterne 34F2 replicative DNA helicase-mediated ATP-dependent dissociation of Hel-5'FAM:Hel-3'BHQ by FRET assay; design: species or system Bacillus anthracis str. Sterne
# T1 sequence (A0A6L8Q2B7 whole entry): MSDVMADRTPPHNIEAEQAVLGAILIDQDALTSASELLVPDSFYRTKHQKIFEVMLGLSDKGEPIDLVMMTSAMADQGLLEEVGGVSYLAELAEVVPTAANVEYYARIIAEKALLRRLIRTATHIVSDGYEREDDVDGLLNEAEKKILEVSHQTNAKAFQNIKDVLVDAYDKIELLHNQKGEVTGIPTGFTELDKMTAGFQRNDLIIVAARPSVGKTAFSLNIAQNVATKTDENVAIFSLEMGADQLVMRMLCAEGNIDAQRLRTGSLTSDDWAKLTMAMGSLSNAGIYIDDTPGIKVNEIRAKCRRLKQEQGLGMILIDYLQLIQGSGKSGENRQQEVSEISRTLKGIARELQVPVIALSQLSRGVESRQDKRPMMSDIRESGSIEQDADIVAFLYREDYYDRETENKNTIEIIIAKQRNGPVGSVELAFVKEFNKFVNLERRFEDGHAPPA
# Method in brief: (§2)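 Unwinding was read by FRET as helicase-driven, ATP-dependent dissociation of annealed Hel-5′FAM and Hel-3′BHQ oligonucleotides, one fluorescent and the other quencher-labelled. The replicative helicases were prepared as described earlier.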
# [4] = Inhibition of Staphylococcus aureus ATCC 25923 replicative DnaB helicase-mediated ATP-dependent dissociation of Hel-5'FAM:Hel-3'BHQ by FRET assay; method in brief: as §2
# Staphylococcus aureus [5] = assay: Antibacterial activity against Staphylococcus aureus ATCC 25923 by broth microdilution method in presence of reserpine; format: functional
Structure (SMILES),Selectivity Index [1],Selectivity Index [2],MIC (Staphylococcus aureus [3]) [µM],MIC (Bacillus anthracis) [µM],CC50 (HeLa) [µM],IC50 (Replicative DNA helicase) [µM],IC50 [4] [µM],MIC (Staphylococcus aureus [5]) [µM]
Cc1c(CCC(=O)O)c(=O)oc2cc(OCc3cccc(-c4ccccc4)c3)ccc12,1,4,10,2.5,10.1,15,–,–
Cc1c(CCC(=O)O)c(=O)oc2cc(OCc3ccccc3-c3ccccc3)ccc12,0.6,1.6,12.5,5,7.8,19,12,–
Cc1c(CCC(=O)NCCN(C)C)c(=O)oc2c(C)c(OCc3ccc(-c4ccccc4)cc3)ccc12,0.22,0.44,5,2.5,1.1,1.8,1.7,–
Cc1c(CCC(=O)O)c(=O)oc2c(C)c(OCc3ccccc3-c3ccccc3)ccc12,0.4,1.8,10,2.5,4.4,10.2,9,–
Cc1c(CCC(=O)O)c(=O)oc2cc(OCc3nccc4ccccc34)ccc12,–,–,–,–,–,> 100,> 100,–
Cc1c(OCc2ccc(-c3ccccc3)cc2)ccc2cc(CCC(=O)O)c(=O)oc12,2.5,>40,> 100,–,> 100,21,14,> 100
CC(=O)NCCNC(=O)CCc1c(C)c2ccc(OCc3ccc(-c4ccccc4)cc3)c(C)c2oc1=O,–,–,–,–,–,> 100,> 100,–
CNC(=O)CCc1c(C)c2ccc(OCc3ccc(-c4ccc(Cl)cc4)cc3)c(C)c2oc1=O,0.91,0.91,> 100,> 100,90.7,> 100,38,–
CCc1c(OCc2ccc(-c3ccccc3)cc2)ccc2c(C)c(CCCC(=O)O)c(=O)oc12,3.1,6.2,> 100,2.5,15.4,5,1.8,> 100
Cc1c(CC(=O)O)c(=O)oc2c(C)c(OCc3ccc(-c4ccccc4)cc3)ccc12,14,46,8.2,2.5,115,9,8.6,12.5
Cc1c(CCC(=O)O)c(=O)oc2c(C)c(OCc3ccncc3)ccc12,–,–,–,–,–,> 100,> 100,–
Cc1c(CCC(=O)O)c(=O)oc2cc(OCc3ccc4ccc(Cl)cc4n3)ccc12,–,–,–,–,–,> 100,70,–
Cc1c(CCC(=O)O)c(=O)oc2c(C)c(OCc3ccc(-c4ccc(F)cc4)cc3)ccc12,6.4,>24,3,< 0.8,19.2,5.1,3.7,–
C=CCOc1ccc2c(C)c(CCC(=O)O)c(=O)oc2c1C,–,–,–,–,–,> 100,> 100,–
Cc1c(CCC(=O)O)c(=O)oc2c(C)c(OCc3c4ccccc4cc4ccccc34)ccc12,0.4,3.3,20,2.5,8.3,7.2,8.3,50
Cc1c(CCC(=O)O)c(=O)oc2c(C)c(OCc3ccc(-c4ccc(Cl)c(Cl)c4)cc3)ccc12,6.4,6.4,3,3,19.2,3,2.4,6.3
Cc1c(CCC(=O)O)c(=O)oc2c(C)c(OCc3cccc4ccccc34)ccc12,<0.06,0.09,> 100,65,–,–,–,–
Cc1c(CCC(=O)O)c(=O)oc2c(C)c(OCc3nccc4ccccc34)ccc12,–,–,–,–,–,> 100,> 100,–
Cc1c(CCC(=O)O)c(=O)oc2c(C)c(OCc3ccc(-c4ccc(F)cc4F)cc3)ccc12,–,–,> 100,> 100,–,9,4.9,–
Cc1c(CCC(=O)O)c(=O)oc2c(C)c(OCc3ccc4ccc(Cl)cc4n3)ccc12,–,–,–,–,–,56,50,–
Cc1c(CCC(=O)O)c(=O)oc2c(C)c(OCc3ccc(-c4ccccc4C#N)cc3)ccc12,7.8,15.6,2.5,1.25,19.5,3.8,4.6,–
Cc1c(CCC(=O)O)c(=O)oc2c(C)c(OCc3ccccc3)ccc12,–,–,–,–,–,85,60,–
Cc1c(CCC(=O)O)c(=O)oc2c(C)c(OCc3cccc(-c4ccccc4)c3)ccc12,0.3,9,20,0.625,5.6,7.5,6,–
C#CCOc1ccc2c(C)c(CCC(=O)O)c(=O)oc2c1C,–,–,–,–,–,> 100,> 100,–
Cc1c(CCC(=O)O)c(=O)oc2c(C)c(OCc3ccc4ccccc4c3)ccc12,<1,7.6,> 100,5,38,9,8,> 100
CCc1c(OCc2ccc(-c3ccccc3)cc2)ccc2c(C)c(CCC(=O)O)c(=O)oc12,8.4,34,5,1.25,42,2,–,–
Cc1c(CCC(=O)O)c(=O)oc2cc(OCc3ccc(-c4ccccc4)cc3)ccc12,6.8,8.5,3.12,2.5,21.2,9.7,6,–
Cc1c(CCCC(=O)O)c(=O)oc2c(C)c(OCc3ccc(-c4ccccc4)cc3)ccc12,<0.8,25,> 100,1.25,31,2,2.2,> 100
